Results reported in paper PMC4857835 (Investigative Ophthalmology & Visual Science, 2016).

How the values were obtained:
[1] = target: human PKal (plasma kallikrein) (Homo sapiens, UniProt P03952); assay: PKal protease activity assay, fluorogenic substrate H-D-Pro-Phe-Arg-AFC; type: biochemical
Procedure, shortened: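 Purified human plasma kallikrein with fluorogenic H-D-Pro-Phe-Arg-AFC at its Km concentration, plus test compound. Fluorescence is followed over 5 min and the linear rate per min is taken. IC50 is the concentration giving 50% inhibition of uninhibited activity (100%). Fold selectivity is each related protease's IC50 relative to the human PKal IC50.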

[2] = target: mouse PKal (plasma kallikrein) (Mus musculus, UniProt P26262); assay: PKal protease activity assay, fluorogenic substrate H-D-Pro-Phe-Arg-AFC; type: biochemical
Procedure, shortened: (§1)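 Purified mouse or rat plasma kallikrein with fluorogenic H-D-Pro-Phe-Arg-AFC at substrate Km, with test compound present. Liberated fluorescence is monitored over 5 min and the linear rate per min is calculated. IC50 is the inhibitor concentration giving 50% inhibition of uninhibited enzyme activity (100%).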

[3] = target: rat PKal (plasma kallikrein) (Rattus norvegicus, UniProt P14272); assay: as above; type: biochemical
Procedure, shortened: as §1

[4] = target: thrombin (Homo sapiens, UniProt P00734); assay: Trypsin-like protease enzyme activity assay; type: biochemical
Procedure, shortened: (§2)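 Each human protease (plasmin, thrombin, trypsin, KLK1, factor XIa) is run with a suitable fluorogenic substrate. Km comes from a standard Michaelis-Menten transformation, and assays run at substrate Km. Fluorescence is read over 5 min and the linear rate per min is expressed as % activity. IC50 is 50% inhibition of uninhibited activity, and fold selectivity is relative to the human PKal IC50.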

[5] = target: plasmin (Homo sapiens, UniProt P00747); assay: Trypsin-like protease enzyme activity assay; type: biochemical
Procedure, shortened: as §2

[6] = target: KLK1 tissue kallikrein (Homo sapiens, UniProt P06870); assay: Trypsin-like protease enzyme activity assay; type: biochemical
Procedure, shortened: as §2

[7] = target: trypsin; assay: Trypsin-like protease enzyme activity assay; type: biochemical, human
Procedure, shortened: as §2

[8] = target: factor XIa (Homo sapiens, UniProt P03951); assay: Trypsin-like protease enzyme activity assay; type: biochemical
Procedure, shortened: as §2

[9] = In vivo pharmacokinetics following subcutaneous dosing; parameters: species or system male SD rats; settings: male, SD, rat, plasma, sc, 10 mg/kg
[10] = test system: VEGF-induced retinal thickening; assay: VEGF-induced retinal thickening in mice; type: in vivo, WT mice (C57Bl/6); settings: 1.60 mg/kg/d s.c. osmotic pump, VEGF 100 ng/eye
[11] = test system: VEGF-induced retinal thickening; assay: VEGF-induced retinal thickening in rats; type: in vivo, Sprague-Dawley rats; settings: 0.58 mg/kg/d s.c. osmotic pump, VEGF 10 ng/eye, 48 hours, P < 0.001
Procedure, shortened: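 Male Sprague-Dawley rats (10 weeks) got test compound 0.58 mg/kg/d or vehicle (10% PEG400 in PBS) by s.c. osmotic pump, started 1 day before 5 µL intravitreal VEGF 10 ng/eye or PBS. SD-OCT (2.5×2.5 mm volume centred on the optic nerve head) gave RPE-to-RNFL thickness 800 µm from centre at baseline, 24 and 48 h. Change from baseline was compared with vehicle-treated rats.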

human PKal (plasma kallikrein), sequence (P03952 391-638 limits assumed): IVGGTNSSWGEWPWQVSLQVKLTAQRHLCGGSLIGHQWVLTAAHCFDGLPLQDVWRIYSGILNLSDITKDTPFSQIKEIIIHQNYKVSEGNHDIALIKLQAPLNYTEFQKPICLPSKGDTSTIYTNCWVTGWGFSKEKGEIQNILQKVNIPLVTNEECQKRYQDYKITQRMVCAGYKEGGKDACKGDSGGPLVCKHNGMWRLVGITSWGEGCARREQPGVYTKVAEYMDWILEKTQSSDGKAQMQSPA
human PKal (plasma kallikrein), sequence (P03952 20-390 partner limits assumed): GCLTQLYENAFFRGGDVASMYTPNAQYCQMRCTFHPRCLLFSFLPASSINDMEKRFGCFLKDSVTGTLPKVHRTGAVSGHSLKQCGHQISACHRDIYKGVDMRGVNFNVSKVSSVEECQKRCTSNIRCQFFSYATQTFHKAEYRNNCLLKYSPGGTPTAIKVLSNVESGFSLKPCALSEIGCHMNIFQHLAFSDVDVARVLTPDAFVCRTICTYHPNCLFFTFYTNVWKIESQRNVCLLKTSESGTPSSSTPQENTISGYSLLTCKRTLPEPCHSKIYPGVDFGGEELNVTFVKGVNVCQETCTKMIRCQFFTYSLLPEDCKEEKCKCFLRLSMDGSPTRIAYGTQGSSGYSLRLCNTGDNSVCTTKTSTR
factor XIa, sequence (P03951 388-625 limits assumed): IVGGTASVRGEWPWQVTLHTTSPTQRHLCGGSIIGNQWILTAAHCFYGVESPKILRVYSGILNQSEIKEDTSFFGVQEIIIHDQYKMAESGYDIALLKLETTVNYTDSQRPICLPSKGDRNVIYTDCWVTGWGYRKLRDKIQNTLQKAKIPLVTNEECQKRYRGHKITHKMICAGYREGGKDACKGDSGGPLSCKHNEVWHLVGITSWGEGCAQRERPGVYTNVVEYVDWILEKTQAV
factor XIa, sequence (P03951 19-387 partner limits assumed): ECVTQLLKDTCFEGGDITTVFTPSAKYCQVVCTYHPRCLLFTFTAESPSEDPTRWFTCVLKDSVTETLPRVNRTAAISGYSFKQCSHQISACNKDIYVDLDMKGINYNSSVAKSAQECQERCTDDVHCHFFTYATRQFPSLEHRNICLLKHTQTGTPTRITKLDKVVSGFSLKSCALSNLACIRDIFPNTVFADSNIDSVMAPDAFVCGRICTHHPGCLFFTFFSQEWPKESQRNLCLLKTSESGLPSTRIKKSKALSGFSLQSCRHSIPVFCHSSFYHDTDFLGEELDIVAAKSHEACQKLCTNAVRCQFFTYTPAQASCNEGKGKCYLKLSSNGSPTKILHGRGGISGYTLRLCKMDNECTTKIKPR
KLK1 tissue kallikrein, sequence (P06870 25-262): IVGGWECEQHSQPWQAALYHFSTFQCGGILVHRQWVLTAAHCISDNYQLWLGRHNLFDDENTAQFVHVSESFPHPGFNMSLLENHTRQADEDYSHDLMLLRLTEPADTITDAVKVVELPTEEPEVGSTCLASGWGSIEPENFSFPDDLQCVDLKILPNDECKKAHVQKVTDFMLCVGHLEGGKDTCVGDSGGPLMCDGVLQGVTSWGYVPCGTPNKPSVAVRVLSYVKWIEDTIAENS
plasmin, sequence (P00747 581-810 limits assumed): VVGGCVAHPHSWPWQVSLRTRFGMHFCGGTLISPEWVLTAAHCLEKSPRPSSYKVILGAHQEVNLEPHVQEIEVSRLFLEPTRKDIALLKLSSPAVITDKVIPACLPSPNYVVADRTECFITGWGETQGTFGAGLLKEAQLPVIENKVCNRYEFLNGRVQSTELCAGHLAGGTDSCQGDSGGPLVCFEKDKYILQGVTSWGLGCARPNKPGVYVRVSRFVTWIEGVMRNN
plasmin, sequence (P00747 97-580 partner limits assumed): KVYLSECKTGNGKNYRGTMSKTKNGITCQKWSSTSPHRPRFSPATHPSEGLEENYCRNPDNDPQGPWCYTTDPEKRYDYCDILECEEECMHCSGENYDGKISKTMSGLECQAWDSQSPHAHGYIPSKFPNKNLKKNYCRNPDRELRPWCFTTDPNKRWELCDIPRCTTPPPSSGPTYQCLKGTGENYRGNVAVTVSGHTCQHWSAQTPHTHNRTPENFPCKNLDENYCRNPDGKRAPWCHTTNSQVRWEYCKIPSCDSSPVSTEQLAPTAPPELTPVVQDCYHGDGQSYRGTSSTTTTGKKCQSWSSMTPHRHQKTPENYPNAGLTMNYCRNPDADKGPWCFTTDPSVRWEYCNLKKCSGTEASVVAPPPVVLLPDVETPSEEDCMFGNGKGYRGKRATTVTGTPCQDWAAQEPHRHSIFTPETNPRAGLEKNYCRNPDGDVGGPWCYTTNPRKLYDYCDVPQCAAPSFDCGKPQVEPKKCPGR
rat PKal (plasma kallikrein), sequence (P14272 391-638 limits assumed): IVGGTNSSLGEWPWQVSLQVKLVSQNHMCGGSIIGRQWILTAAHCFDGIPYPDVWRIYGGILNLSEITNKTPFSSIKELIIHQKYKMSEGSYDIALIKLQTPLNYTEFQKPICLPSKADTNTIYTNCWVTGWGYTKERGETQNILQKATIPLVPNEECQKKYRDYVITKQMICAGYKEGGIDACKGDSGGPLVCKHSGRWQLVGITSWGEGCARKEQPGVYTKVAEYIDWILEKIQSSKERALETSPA
rat PKal (plasma kallikrein), sequence (P14272 20-390 partner limits assumed): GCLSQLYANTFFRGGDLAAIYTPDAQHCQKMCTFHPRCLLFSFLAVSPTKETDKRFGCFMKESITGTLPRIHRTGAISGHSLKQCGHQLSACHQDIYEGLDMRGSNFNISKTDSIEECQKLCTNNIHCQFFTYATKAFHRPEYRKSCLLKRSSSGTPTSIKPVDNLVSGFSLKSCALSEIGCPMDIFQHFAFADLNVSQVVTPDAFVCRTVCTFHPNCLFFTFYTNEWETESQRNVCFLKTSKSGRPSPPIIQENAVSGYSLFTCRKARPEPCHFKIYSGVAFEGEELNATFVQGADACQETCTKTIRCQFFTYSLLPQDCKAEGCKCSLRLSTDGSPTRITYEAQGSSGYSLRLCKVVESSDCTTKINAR
mouse PKal (plasma kallikrein), sequence (P26262 391-638 limits assumed): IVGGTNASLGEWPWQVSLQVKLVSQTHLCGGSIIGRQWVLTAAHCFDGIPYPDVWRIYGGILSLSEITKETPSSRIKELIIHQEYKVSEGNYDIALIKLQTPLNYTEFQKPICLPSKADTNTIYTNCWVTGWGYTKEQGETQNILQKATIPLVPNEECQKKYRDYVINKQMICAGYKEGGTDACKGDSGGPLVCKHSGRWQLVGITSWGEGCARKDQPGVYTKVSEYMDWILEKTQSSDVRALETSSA
mouse PKal (plasma kallikrein), sequence (P26262 20-390 partner limits assumed): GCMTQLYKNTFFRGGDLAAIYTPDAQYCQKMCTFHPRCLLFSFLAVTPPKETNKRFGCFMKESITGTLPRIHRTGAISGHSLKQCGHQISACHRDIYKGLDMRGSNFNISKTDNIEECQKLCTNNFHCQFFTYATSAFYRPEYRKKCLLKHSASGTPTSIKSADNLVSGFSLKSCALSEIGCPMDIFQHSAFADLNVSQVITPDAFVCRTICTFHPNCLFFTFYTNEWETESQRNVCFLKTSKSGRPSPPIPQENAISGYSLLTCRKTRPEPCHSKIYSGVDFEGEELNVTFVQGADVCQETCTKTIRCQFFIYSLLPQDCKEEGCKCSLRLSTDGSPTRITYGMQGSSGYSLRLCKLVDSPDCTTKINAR

Structure (SMILES): CCOc1ccc(C[C@@H](N)C(=O)N[C@@H](Cc2ccccc2)C(=O)NC2CCN(C(=N)N)CC2)cc1.O=C(O)C(F)(F)F.O=C(O)C(F)(F)F [VA999272, (R)-2-amino-N-[(S)-1-(1-carbamimidoyl-piperidin-4-ylcarbamoyl)-2-phenyl-ethyl]-3-(4-ethoxy-phenyl)-propionamide ditrifluoroacetate]
- IC50 [1]: 0.00398 ± 0.00361 µM
- Fold selectivity to human PKal ([1]; PKal itself (reference)): 1
- selectivity to PKal over closely related trypsin-like serine proteases ([1]; vs KLK1, factor XIIa, factor XIa, thrombin, plasmin, trypsin): > 1000 fold
- IC50 [2]: 0.00118 ± 0.00025 µM
- IC50 [3]: 0.00654 ± 0.00076 µM
- IC50 [4]: 9.1 µM
- Fold selectivity to human PKal ([4]; thrombin IC50 vs human PKal IC50): 2291
- IC50 [5]: 23.1 µM
- Fold selectivity to human PKal ([5]; plasmin IC50 vs human PKal IC50): 5821
- IC50 [6]: 33.5 µM
- Fold selectivity to human PKal ([6]; KLK1 IC50 vs human PKal IC50): 8414
- IC50 ([7]; read-out: Mean IC50 Trypsin, substrate at Km): 38.9 µM
- Fold selectivity to human PKal ([7]; trypsin IC50 vs human PKal IC50): 9772
- IC50 [8]: > 10 µM
- Fold selectivity to human PKal ([8]; factor XIa IC50 vs human PKal IC50): >2513
- Cmax [9]: 974 ng/mL
- Tmax [9]: 1.5 h
- half-life [9]: 3.55 h
- reduction of VEGF effect on retinal thickness vs vehicle-treated ([10]; 24 hours, P = 0.039): 36%
- reduction of VEGF effect on retinal thickness vs vehicle-treated ([10]; 48 hours, P < 0.001): 57%
- reduction of VEGF-induced retinal thickening vs vehicle-treated [11]: 53%
